Source: ChEMBL document CHEMBL3217512, “Indole/triazole conjugates are selective inhibitors and inducers of bacterial biofilms” (Medchemcomm, 2013)

Experiments:
[1] = test system: Staphylococcus aureus; assay: Antimicrobial activity against Staphylococcus aureus 29213 assessed as effect on planktonic growth at IC50 after 2 to 24 hrs by colony count method; type: organism-based; settings: in vivo
[2] = test system: Escherichia coli; assay: Induction of biofilm formation in Escherichia coli K-12 ER2718 at 50 uM after 24 hrs by crystal violet staining-based assay relative to control; type: functional
Outline: (§1)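 Static biofilm assay with compounds at 50 μM and crystal violet read-out, relative to an untreated control. Compounds increasing biofilm by less than 50% were called inducers, and by more than 50% strong inducers.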

[3] = test system: Staphylococcus aureus; assay: Antimicrobial activity against methicillin-resistant Staphylococcus aureus BAA 44 assessed as effect on planktonic growth at IC50 after 2 to 24 hrs; type: organism-based; settings: in vivo
[4] = test system: Escherichia coli; assay: Antimicrobial activity against Escherichia coli K-12 ER2718 assessed as effect on planktonic growth at 50 uM after 2 to 24 hrs; type: organism-based
Outline: (§2)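 Growth curve analysis of planktonic bacteria with each biofilm inducer at 50 μM, used to assess toxicity.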

[5] = test system: Acinetobacter baumannii; assay: Antimicrobial activity against Acinetobacter baumannii 19606 assessed as effect on planktonic growth at IC50 after 2 to 24 hrs; parameters: species or system ATCC 19606
[6] = test system: Escherichia coli; assay: Antimicrobial activity against Escherichia coli K-12 ER2718 assessed as effect on planktonic growth at PC75 after 2 to 24 hrs; type: organism-based; settings: in vivo
[7] = test system: Escherichia coli; assay: Antimicrobial activity against Escherichia coli K-12 ER2718 assessed as effect on planktonic growth at IC50 after 2 to 24 hrs by colony count method; type: organism-based
[8] = test system: Escherichia coli; assay: Antimicrobial activity against Escherichia coli K-12 ER2718 assessed as effect on planktonic growth at PC75 after 2 to 24 hrs by colony count method; type: organism-based; settings: in vivo
[9] = test system: Acinetobacter baumannii; assay: Antimicrobial activity against Acinetobacter baumannii 19606 assessed as effect on planktonic growth at PC25 after 2 to 24 hrs; parameters: species or system ATCC 19606
[10] = test system: Acinetobacter baumannii; assay: Antimicrobial activity against Acinetobacter baumannii 19606 assessed as effect on planktonic growth at IC50 after 2 to 24 hrs by colony count method; parameters: species or system ATCC 19606
[11] = test system: Acinetobacter baumannii; assay: Antimicrobial activity against Acinetobacter baumannii 19606 assessed as effect on planktonic growth at 50 uM after 2 to 24 hrs; parameters: species or system ATCC 19606; outline: as §2
[12] = test system: Acinetobacter baumannii; assay: Antimicrobial activity against Acinetobacter baumannii 19606 assessed as effect on planktonic growth at PC75 after 2 to 24 hrs by colony count method; parameters: species or system ATCC 19606
[13] = test system: Staphylococcus aureus; assay: Antimicrobial activity against Staphylococcus aureus 29213 assessed as effect on planktonic growth at PC50 after 2 to 24 hrs by colony count method; type: organism-based; settings: in vivo
[14] = test system: Staphylococcus aureus; assay: Antimicrobial activity against Staphylococcus aureus 29213 assessed as effect on planktonic growth at PC50 after 2 to 24 hrs; type: organism-based; settings: in vivo
[15] = test system: Acinetobacter baumannii; assay: Induction of biofilm formation in Acinetobacter baumannii 19606 at 50 uM after 24 hrs by crystal violet staining-based assay relative to control; type: functional, ATCC 19606 = CIP 70.34 = JCM 6841; outline: as §1
[16] = test system: Staphylococcus aureus; assay: Antimicrobial activity against Staphylococcus aureus 29213 assessed as effect on planktonic growth at IC50 after 2 to 24 hrs; type: organism-based; settings: in vivo
[17] = test system: Acinetobacter baumannii; assay: Antimicrobial activity against Acinetobacter baumannii 19606 assessed as effect on planktonic growth at PC50 after 2 to 24 hrs by colony count method; parameters: species or system ATCC 19606
[18] = test system: Staphylococcus aureus; assay: Antimicrobial activity against Staphylococcus aureus 29213 assessed as effect on planktonic growth at PC75 after 2 to 24 hrs by colony count method; type: organism-based; settings: in vivo
[19] = test system: Escherichia coli; assay: Antimicrobial activity against Escherichia coli K-12 ER2718 assessed as effect on planktonic growth at PC25 after 2 to 24 hrs by colony count method; type: organism-based
[20] = test system: Escherichia coli; assay: Antimicrobial activity against Escherichia coli K-12 ER2718 assessed as effect on planktonic growth at PC50 after 2 to 24 hrs by colony count method; type: organism-based; settings: in vivo
[21] = test system: Acinetobacter baumannii; assay: Antimicrobial activity against Acinetobacter baumannii 19606 assessed as effect on planktonic growth at PC25 after 2 to 24 hrs by colony count method; parameters: species or system ATCC 19606
[22] = test system: Staphylococcus aureus; assay: Antimicrobial activity against Staphylococcus aureus 29213 assessed as effect on planktonic growth at 50 uM after 2 to 24 hrs; type: organism-based; outline: as §2
[23] = test system: Staphylococcus aureus; assay: Inhibition of biofilm formation in methicillin-resistant Staphylococcus aureus BAA 44 at 150 uM after 24 hrs by crystal violet staining-based assay relative to control; type: functional; settings: BAA 44, 24 h
Outline: (§3)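 Static biofilm development in MRSA, read out by crystal violet staining against an untreated control. Initial screen at 150 μM. Inhibitors then went to dose-response, with IC50 taken as the concentration giving 50% inhibition of biofilm growth. Induction was judged at 50 μM: under 50% induction counted as "inducer", over 50% as "strong inducer".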

[24] = test system: Staphylococcus aureus; assay: Antimicrobial activity against Staphylococcus aureus 29213 assessed as effect on planktonic growth at PC25 after 2 to 24 hrs; type: organism-based; settings: in vivo
[25] = test system: Escherichia coli; assay: Antimicrobial activity against Escherichia coli K-12 ER2718 assessed as effect on planktonic growth at PC50 after 2 to 24 hrs; type: organism-based
[26] = test system: Escherichia coli; assay: Antimicrobial activity against Escherichia coli K-12 ER2718 assessed as effect on planktonic growth at IC50 after 2 to 24 hrs; type: organism-based
[27] = test system: Staphylococcus aureus; assay: Antimicrobial activity against methicillin-resistant Staphylococcus aureus BAA 44 assessed as effect on planktonic growth at IC50 after 2 to 24 hrs by colony count method; type: organism-based; settings: in vivo
[28] = test system: Staphylococcus aureus; assay: Induction of biofilm formation in Staphylococcus aureus 29213 at 50 uM after 24 hrs by crystal violet staining-based assay relative to control; type: functional; outline: as §1
[29] = test system: Staphylococcus aureus; assay: Antimicrobial activity against Staphylococcus aureus 29213 assessed as effect on planktonic growth at PC75 after 2 to 24 hrs; type: organism-based; settings: in vivo
[30] = test system: Escherichia coli; assay: Antimicrobial activity against Escherichia coli K-12 ER2718 assessed as effect on planktonic growth at PC25 after 2 to 24 hrs; type: organism-based
[31] = test system: Acinetobacter baumannii; assay: Antimicrobial activity against Acinetobacter baumannii 19606 assessed as effect on planktonic growth at PC75 after 2 to 24 hrs; parameters: species or system ATCC 19606
[32] = test system: Staphylococcus aureus; assay: Antimicrobial activity against Staphylococcus aureus 29213 assessed as effect on planktonic growth at PC25 after 2 to 24 hrs by colony count method; type: organism-based; settings: in vivo
[33] = test system: Acinetobacter baumannii; assay: Antimicrobial activity against Acinetobacter baumannii 19606 assessed as effect on planktonic growth at PC50 after 2 to 24 hrs; parameters: species or system ATCC 19606
[34] = test system: Acinetobacter baumannii; assay: Inhibition of biofilm formation in Acinetobacter baumannii 19606 after 24 hrs by crystal violet staining-based assay; type: functional; settings: ATCC 19606 = CIP 70.34 = JCM 6841, 24 h
Outline: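 Compounds active in the 150 μM screen were taken into dose-response studies under static conditions with a crystal violet read-out. IC50 is the concentration that inhibits 50% of biofilm growth relative to an untreated control.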

[35] = test system: Escherichia coli; assay: Inhibition of biofilm formation in Escherichia coli K-12 ER2718 at 150 uM after 24 hrs by crystal violet staining-based assay relative to control; type: functional; settings: K-12 ER2718, 24 h
[36] = test system: Staphylococcus aureus; assay: Inhibition of biofilm formation in methicillin-resistant Staphylococcus aureus BAA 44 after 24 hrs by crystal violet staining-based assay; type: functional, organism-based; settings: BAA 44, 24 h; outline: as §3

| SMILES | Activity [1] | Activity [3] | Activity [5] | Activity [7] | Activity [10] | Activity [13] | Activity [14] | Activity [16] | Activity [18] | Activity [22] | Activity [24] | Activity [26] | Activity [27] | Activity [28] | Activity [29] | Activity [32] | other results |
| --- | --- | --- | --- | --- | --- | --- | --- | --- | --- | --- | --- | --- | --- | --- | --- | --- | --- |
| O=C(NCCn1cc(Cc2c(Br)[nH]c3ccccc23)nn1)c1ccccc1F | Non-toxic | Non-toxic | Non-toxic | Non-toxic | Non-toxic | Non-toxic | Non-toxic | Non-toxic | Non-toxic | Non-toxic | Non-toxic | Non-toxic | Non-toxic | <50% | Non-toxic | Non-toxic | Activity [2]: <50%; Activity [4]: Non-toxic; Activity [6]: Non-toxic; Activity [8]: Non-toxic; Activity [9]: Non-toxic; Activity [11]: Non-toxic; Activity [12]: Non-toxic; Activity [15]: <50%; Activity [17]: Non-toxic; Activity [19]: Non-toxic; Activity [20]: Non-toxic; Activity [21]: Non-toxic; inhibition at 150 µM [23]: 20%; Activity [25]: Non-toxic; Activity [30]: Non-toxic; Activity [31]: Non-toxic; Activity [33]: Non-toxic |
| O=C(Cn1cc(Cc2c(Br)[nH]c3ccccc23)nn1)Nc1ccccc1 | Non-toxic | Non-toxic | Non-toxic | Non-toxic | Non-toxic | Non-toxic | Non-toxic | Non-toxic | Non-toxic | Non-toxic | Non-toxic | Non-toxic | Non-toxic | >50% | Non-toxic | Non-toxic | IC50 [34]: 326 µM; inhibition at 150 µM [35]: 12%; IC50 [36]: 151 µM |
